The results in this text go back to ChEMBL document CHEMBL4043208, “Small molecule inhibitors of bacterial transcription complex formation” (2017).

Experiment [1] relates to Escherichia coli. The experiment is described as follows: Growth inhibition of Escherichia coli DH5[alpha] at 0.2 mM measured every 10 mins over 16 hrs relative to control. It counts as functional. Conditions: read-out: GI. In a few lines:
(§1)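 Cultures grown with compound at 0.2 mM; growth expressed as a percentage of the untreated positive control (growth without inhibitor, taken as 100%). B. subtilis (Gram-positive) and E. coli (Gram-negative) assayed in parallel.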

Experiment [2] relates to Bacillus subtilis subsp. subtilis str. 168. The experiment is described as follows: Inhibition of Bacillus subtilis 168 RNA polymerase subunit beta' CH region interaction with full length sigmaA at 15 uM by ELISA relative to control. In a few lines: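 ELISA measuring binding of B. subtilis σA to the β'-CH region of core RNAP with compound at 15 μM. Signal expressed as a percentage of the positive control (σA–β'-CH interaction without inhibitor, set at 100%).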

For experiment [3], the system named is Bacillus subtilis. The experiment is described as follows: Growth inhibition of Bacillus subtilis 168 at 0.2 mM measured every 10 mins over 16 hrs relative to control. Type of experiment: functional. As to conditions: subsp. subtilis str. 168, read-out: GI. A digest of the protocol: as §1

Turning to `C=CCN1C(=O)/C(=C/c2c(OC)cc(OC)c3cc(C(=O)OCc4ccccc4)[nH]c23)SC1=S`, the values for the inhibition of growth at 200 µM in experiment [1] and in experiment [3] were 28% and 6%, respectively. The molecule further came in with an inhibition in experiment [2] of 63%.
Consider `COc1cc(OC)c2c(-c3ccc(Cl)cc3)c[nH]c2c1C=C1C(=O)NC(=S)NC1=O`, for which the inhibition of growth at 200 µM turned out to be 24% in experiment [1] and 0% in experiment [3]. Moreover, the inhibition in experiment [2] was found to be 14%.
In the case of `C=CCN1C(=O)/C(=C/c2c(OC)cc(OC)c3c(-c4ccccc4)c[nH]c23)SC1=S`, the inhibition of growth at 200 µM was 66% in experiment [1] and 44% in experiment [3]. For the same molecule, the inhibition in experiment [2] turned out to be 0%.
For `COc1cc(OC)c2cc(C(=O)O)[nH]c2c1C=C1C(=O)NC(=O)NC1=O`, in that order: 0%, 0% and 28%.
`COc1cc(OC)c2c(-c3ccc(Cl)cc3)c[nH]c2c1/C=C1\SC(=S)NC1=O`: the inhibition of growth at 200 µM worked out at 15% in experiment [1] and 0% in experiment [3]. In experiment [2], this molecule yielded an inhibition of 21%.
The matching figures for `COc1cc(OC)c2c(-c3ccccc3)c[nH]c2c1C=C1C(=O)NC(=S)NC1=O`: 0%, 0% and 14%.
For `COc1cc(OC)c2cc(C(=O)O)[nH]c2c1C=C1C(=O)NC(=S)NC1=O`, in that order: 0%, 0% and 71%.
For `COC(=O)c1cc2c(OC)cc(OC)c(/C=C3\SC(=S)NC3=O)c2[nH]1`, in that order: 28%, 45% and 3%.
Consider `C=CCN1C(=O)/C(=C/c2c(OC)cc(OC)c3cc(C(=O)O)[nH]c23)SC1=S`, for which the inhibition of growth at 200 µM in experiment [1] turned out to be 30%; in experiment [3] it was 21%. In addition, the inhibition in experiment [2] is 74%.
For `COC(=O)c1cc2c(OC)cc(OC)c(C=C3C(=O)NC(=O)NC3=O)c2[nH]1`, in that order: 20%, 89% and 28%.
The matching figures for `COc1cc(OC)c2c(-c3ccc(Cl)cc3)c[nH]c2c1C=C1C(=O)NC(=O)NC1=O`: 30%, 41% and 15%.
Take `COc1cc(OC)c2c(-c3ccccc3)c[nH]c2c1C=C1C(=O)NC(=O)NC1=O`: the inhibition of growth at 200 µM in experiment [1] amounted to 0%; in experiment [3] it was 83%. The molecule further showed an inhibition in experiment [2] of 45%.
For `C=CCN1C(=O)/C(=C/c2c(OC)cc(OC)c3c(-c4ccc(Cl)cc4)c[nH]c23)SC1=S`, in that order: 14%, 8% and 34%.
The matching figures for `C=CCN1C(=O)/C(=C/c2c(OC)cc(OC)c3cc(C(=O)OC)[nH]c23)SC1=S`: 79%, 22% and 46%.
The matching figures for `COC(=O)c1cc2c(OC)cc(OC)c(C=C3C(=O)NC(=S)NC3=O)c2[nH]1`: 57%, 91% and 17%.
`COc1cc(OC)c2c(-c3ccccc3)c[nH]c2c1/C=C1\SC(=S)NC1=O`: the inhibition of growth at 200 µM was found to be 45% in experiment [1] and 44% in experiment [3]. Moreover, the inhibition in experiment [2] is 17%.
The matching figures for `COc1cc(OC)c2cc(C(=O)O)[nH]c2c1/C=C1\SC(=S)NC1=O`: 26%, 0% and 36%.
